Laboratory results from ChEMBL document CHEMBL1126896, “Preparation and anti-HIV activity of O-acylated heparin and dermatan sulfate derivatives with low anticoagulant effect” (J Med Chem, 1993).

Experiments:
[1] = In vitro anticoagulant activity determined by clotting test of activated partial thromboplastin time (APTT) on a pool of human plasma; type: functional
In short: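 Activated partial thromboplastin time clotting test on pooled human plasma, run on an automatic coagulometer. Activities were calculated according to the European Pharmacopoeia.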

[2] = system: MT4; assay: Selectivity index for CC50 (cytotoxic concentration based on the reduction of the viability of mock-infected MT-4 cells) to that of EC50 against HIV-1; type: functional
In short: (§1)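 MT-4 cells at 3 × 10^5 cells/mL were infected with HIV-1 IIIB or HIV-2 ROD at 100 CCID50/mL, or mock-infected, alongside serial compound dilutions. Viability was read by MTT after 5 days at 37 °C. CC50 comes from mock-infected cells and EC50 from protection against cytopathicity. Index = CC50/EC50.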

[3] = system: HuT78; assay: Giant-cell formation between persistently HIV-1 infected HUT-78 cells and uninfected MOLT-4 cells; type: functional, cell-based
In short: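 MOLT-4 cells were co-cultured with an equal number of HUT-78 cells persistently infected with HIV-1 IIIB or HIV-2 ROD, with varying compound concentrations. Syncytia were counted by flow cytofluorography after 24 h. EC50 is the concentration giving 50% protection against giant-cell formation.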

[4] = system: MT4; assay: Selectivity index for CC50 (cytotoxic concentration based on reduction of viability of mock-infected MT-4 cells) to that of EC50 against HIV-2; type: functional; in short: as §1
[5] = system: MT4; assay: Effective concentration to achieve 50% protection of MT-4 cells against the cytopathic effect of HIV-1; type: functional, cell-based
[6] = system: MT4; assay: Effective concentration to achieve 50% protection of MT-4 cells against the cytopathic effect of HIV-2; type: functional, cell-based
[7] = Homo sapiens, MT4, read-out: EC50
[8] = Homo sapiens, HuT78, read-out: EC50

Row | SMILES | APTT [1] | Selectivity index [2] | EC50 ([3]; hut78) | Selectivity index [4] | EC50 ([5]; mt4) | EC50 [5, 7] | EC50 ([6]; mt4) | EC50 [3, 8] | EC50 [6, 7]
1 | CCCC(=O)OC/C(=C\C(=O)[O-])O[C@H]1O[C@H](COS(=O)(=O)[O-])[C@@H](O[C@@H]2O[C@@H](C(=O)[O-])[C@@H](O[C@H]3O[C@H](COS(=O)(=O)[O-])[C@@H](O[C@@H]4O[C@@H](C(=O)[O-])[C@@H](O[C@H]5O[C@H](CS(=O)(=O)[O-])[C@@H](O)[C@H](OC(=O)CCC)[C@H]5NS(=O)(=O)[O-])[C@H](OC(=O)CCC)[C@H]4OS(=O)(=O)[O-])[C@H](OC(=O)CCC)[C@H]3NS(=O)(=O)[O-])[C@H](OC(=O)CCC)[C@H]2OS(=O)(=O)[O-])[C@H](OC(=O)CCC)[C@H]1NS(=O)(=O)[O-].[Na+].[Na+].[Na+].[Na+].[Na+].[Na+].[Na+].[Na+].[Na+].[Na+].[Na+] (stereo in doubt; 4a) | 0.3 IU mg-1 | >4 | > 100 µg/mL | > 7140 | 115 µg/mL | – | – | – | –
2 | CCCC(=O)OC/C(=C\C(=O)[O-])O[C@H]1O[C@H](COS(=O)(=O)[O-])[C@@H](O[C@@H]2O[C@@H](C(=O)[O-])[C@@H](O[C@H]3O[C@H](COS(=O)(=O)[O-])[C@@H](O[C@@H]4O[C@@H](C(=O)[O-])[C@@H](O[C@H]5O[C@H](CS(=O)(=O)[O-])[C@@H](O)[C@H](OC(=O)CCC)[C@H]5NS(=O)(=O)[O-])[C@H](OC(=O)CCC)[C@H]4OS(=O)(=O)[O-])[C@H](OC(=O)CCC)[C@H]3NS(=O)(=O)[O-])[C@H](OC(=O)CCC)[C@H]2OS(=O)(=O)[O-])[C@H](OC(=O)CCC)[C@H]1NS(=O)(=O)[O-].[Na+].[Na+].[Na+].[Na+].[Na+].[Na+].[Na+].[Na+].[Na+].[Na+].[Na+] (stereo in doubt; 2d) | 12 IU mg-1 | >1430 | 2.6 µg/mL | – | 0.35 µg/mL | – | – | – | –
3 | CC(=O)N[C@H]1[C@@H](O[C@H]2[C@H](O)[C@@H](OC(C)=O)[C@H](O[C@H]3[C@@H](OS(=O)(=O)[O-])[C@@H](NS(=O)(=O)[O-])[C@@H](O[C@H]4[C@H](O)[C@@H](OS(=O)(=O)[O-])[C@H](O[C@H]5[C@H](O)[C@@H](CO)O[C@@H]5COS(=O)(=O)[O-])O[C@H]4C(=O)[O-])O[C@@H]3COS(=O)(=O)[O-])O[C@@H]2C(=O)[O-])O[C@H](COS(=O)(=O)[O-])[C@@H](O[C@@H]2O[C@@H](C(=O)[O-])[C@@H](O)[C@H](O)[C@H]2OC(C)=O)[C@@H]1O.[Na+].[Na+].[Na+].[Na+].[Na+].[Na+].[Na+].[Na+].[Na+] | 11 IU mg-1 | >8 | – | – | – | 77 µg/mL | – | – | –
4 | CCCC(=O)OC/C(=C\C(=O)[O-])O[C@H]1O[C@H](COS(=O)(=O)[O-])[C@@H](O[C@@H]2O[C@@H](C(=O)[O-])[C@@H](O[C@H]3O[C@H](COS(=O)(=O)[O-])[C@@H](O[C@@H]4O[C@@H](C(=O)[O-])[C@@H](O[C@H]5O[C@H](CS(=O)(=O)[O-])[C@@H](O)[C@H](OC(=O)CCC)[C@H]5NS(=O)(=O)[O-])[C@H](OC(=O)CCC)[C@H]4OS(=O)(=O)[O-])[C@H](OC(=O)CCC)[C@H]3NS(=O)(=O)[O-])[C@H](OC(=O)CCC)[C@H]2OS(=O)(=O)[O-])[C@H](OC(=O)CCC)[C@H]1NS(=O)(=O)[O-].[Na+].[Na+].[Na+].[Na+].[Na+].[Na+].[Na+].[Na+].[Na+].[Na+].[Na+] (stereo in doubt; 4h) | 9.7 IU mg-1 | >1786 | 7.5 µg/mL | >2174 | 0.28 µg/mL | – | 0.23 µg/mL | – | –
5 | CCCC(=O)OCC1OC(OC2C(C(=O)[O-])OC(OC3C(NC(C)=O)C(OC4C(C(=O)[O-])OC(C)C(OC(=O)CCC)C4O)OC(COC(=O)CCC)C3OS(=O)(=O)[O-])C(OC(=O)CCC)C2OC(=O)CCC)C(NC(C)=O)C(OC)C1OS(=O)(=O)[O-].[Na+].[Na+].[Na+].[Na+] (stereo not drawn) | 3.7 IU mg-1 | 8 | – | 25 | – | 54.2 µg/mL | – | > 100 µg/mL | 18 µg/mL
6 | CCCC(=O)OC/C(=C\C(=O)[O-])O[C@H]1O[C@H](COS(=O)(=O)[O-])[C@@H](O[C@@H]2O[C@@H](C(=O)[O-])[C@@H](O[C@H]3O[C@H](COS(=O)(=O)[O-])[C@@H](O[C@@H]4O[C@@H](C(=O)[O-])[C@@H](O[C@H]5O[C@H](CS(=O)(=O)[O-])[C@@H](O)[C@H](OC(=O)CCC)[C@H]5NS(=O)(=O)[O-])[C@H](OC(=O)CCC)[C@H]4OS(=O)(=O)[O-])[C@H](OC(=O)CCC)[C@H]3NS(=O)(=O)[O-])[C@H](OC(=O)CCC)[C@H]2OS(=O)(=O)[O-])[C@H](OC(=O)CCC)[C@H]1NS(=O)(=O)[O-].[Na+].[Na+].[Na+].[Na+].[Na+].[Na+].[Na+].[Na+].[Na+].[Na+].[Na+] (stereo in doubt; 4j) | 19.8 IU mg-1 | – | 10.7 µg/mL | 2381 | – | – | 0.21 µg/mL | – | –
7 | CCCC(=O)OC/C(=C\C(=O)[O-])O[C@H]1O[C@H](COS(=O)(=O)[O-])[C@@H](O[C@@H]2O[C@@H](C(=O)[O-])[C@@H](O[C@H]3O[C@H](COS(=O)(=O)[O-])[C@@H](O[C@@H]4O[C@@H](C(=O)[O-])[C@@H](O[C@H]5O[C@H](CS(=O)(=O)[O-])[C@@H](O)[C@H](OC(=O)CCC)[C@H]5NS(=O)(=O)[O-])[C@H](OC(=O)CCC)[C@H]4OS(=O)(=O)[O-])[C@H](OC(=O)CCC)[C@H]3NS(=O)(=O)[O-])[C@H](OC(=O)CCC)[C@H]2OS(=O)(=O)[O-])[C@H](OC(=O)CCC)[C@H]1NS(=O)(=O)[O-].[Na+].[Na+].[Na+].[Na+].[Na+].[Na+].[Na+].[Na+].[Na+].[Na+].[Na+] (stereo in doubt; 4b) | 1.5 IU mg-1 | >24 | 17.4 µg/mL | >50000 | 20.9 µg/mL | – | – | – | –
8 | CCCC(=O)OC/C(=C\C(=O)[O-])O[C@H]1O[C@H](COS(=O)(=O)[O-])[C@@H](O[C@@H]2O[C@@H](C(=O)[O-])[C@@H](O[C@H]3O[C@H](COS(=O)(=O)[O-])[C@@H](O[C@@H]4O[C@@H](C(=O)[O-])[C@@H](O[C@H]5O[C@H](CS(=O)(=O)[O-])[C@@H](O)[C@H](OC(=O)CCC)[C@H]5NS(=O)(=O)[O-])[C@H](OC(=O)CCC)[C@H]4OS(=O)(=O)[O-])[C@H](OC(=O)CCC)[C@H]3NS(=O)(=O)[O-])[C@H](OC(=O)CCC)[C@H]2OS(=O)(=O)[O-])[C@H](OC(=O)CCC)[C@H]1NS(=O)(=O)[O-].[Na+].[Na+].[Na+].[Na+].[Na+].[Na+].[Na+].[Na+].[Na+].[Na+].[Na+] (stereo in doubt; 3b) | 5 IU mg-1 | 1121 | – | 185 | 0.32 µg/mL | – | 1.94 µg/mL | – | –
9 | CCCC(=O)OC/C(=C\C(=O)[O-])O[C@H]1O[C@H](COS(=O)(=O)[O-])[C@@H](O[C@@H]2O[C@@H](C(=O)[O-])[C@@H](O[C@H]3O[C@H](COS(=O)(=O)[O-])[C@@H](O[C@@H]4O[C@@H](C(=O)[O-])[C@@H](O[C@H]5O[C@H](CS(=O)(=O)[O-])[C@@H](O)[C@H](OC(=O)CCC)[C@H]5NS(=O)(=O)[O-])[C@H](OC(=O)CCC)[C@H]4OS(=O)(=O)[O-])[C@H](OC(=O)CCC)[C@H]3NS(=O)(=O)[O-])[C@H](OC(=O)CCC)[C@H]2OS(=O)(=O)[O-])[C@H](OC(=O)CCC)[C@H]1NS(=O)(=O)[O-].[Na+].[Na+].[Na+].[Na+].[Na+].[Na+].[Na+].[Na+].[Na+].[Na+].[Na+] (stereo in doubt; 3c) | 7 IU mg-1 | 1032 | 60.4 µg/mL | 282 | – | – | 1.17 µg/mL | – | –
10 | COC1C(NC(C)=O)C(OC2C(C(=O)[O-])OC(OC3C(NC(C)=O)C(OC4C(C(=O)[O-])OC(C)C(OC(=O)CCC(=O)[O-])C4O)OC(COC(=O)CCC(=O)[O-])C3OS(=O)(=O)[O-])C(OC(=O)CCC(=O)[O-])C2OC(=O)CCC(=O)[O-])OC(COC(=O)CCC(=O)[O-])C1OS(=O)(=O)[O-].[Na+].[Na+].[Na+].[Na+].[Na+].[Na+].[Na+].[Na+].[Na+] (stereo not drawn) | 9 IU mg-1 | 1.7 | – | 2 | – | 150 µg/mL | – | – | 50.4 µg/mL
11 | COC1C(NC(C)=O)C(OC2C(C(=O)[O-])OC(OC3C(NC(C)=O)C(OC4C(C(=O)[O-])OC(C)C(OC(C)=O)C4O)OC(COC(C)=O)C3OS(=O)(=O)[O-])C(OC(C)=O)C2OC(C)=O)OC(COC(C)=O)C1OS(=O)(=O)[O-].[Na+].[Na+].[Na+].[Na+] (stereo not drawn) | 1.7 IU mg-1 | – | – | 5.7 | – | > 500 µg/mL | – | > 50 µg/mL | 88 µg/mL
12 | CCCCCCCC(=O)OC/C(=C\C(=O)[O-])OC1OC(COS(=O)(=O)[O-])C(OC2OC(C(=O)[O-])C(OC3OC(COS(=O)(=O)[O-])C(OC4OC(C(=O)[O-])C(OC5OC(CS(=O)(=O)[O-])C(O)C(OC(=O)CCCCCCC)C5NS(=O)(=O)[O-])C(OC(=O)CCCCCCC)C4OS(=O)(=O)[O-])C(OC(=O)CCCCCCC)C3NS(=O)(=O)[O-])C(OC(=O)CCCCCCC)C2OS(=O)(=O)[O-])C(OC(=O)CCCCCCC)C1NS(=O)(=O)[O-].[Na+].[Na+].[Na+].[Na+].[Na+].[Na+].[Na+].[Na+].[Na+].[Na+].[Na+] (stereo not drawn) | – | 6 | – | >1 | – | 3.3 µg/mL | – | 20 µg/mL | > 23.2 µg/mL
